# Experimental data reported in PubChem BioAssay.
# Active and inactive are the calls of the source.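 The calls were made as follows, unless noted: active = viability at or under a set limit in both replicates, limit being median viability minus 3 SD (cut at about 48% in these data, passing the limit was not always enough); inconclusive = at or under the limit in just one replicate; inactive = at or above the limit in both replicates.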
# Legend:
# [1] = reducers of endogenous Her2 protein level, primary screen, SKBR3 breast tumor cells, AlphaScreen, ATP viability (AID 461;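 active = Her2 level under about 52% in both replicate screens, with viability over 70% of control, limit read from the data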;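 as to Her2 level: lower value means less Her2 protein in the cells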;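 as to viability: percent of carrier control wells set as 100% viability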); details: 18-24 h, measured here: SKBR3 viability, ATP luminescence, at 10 µM
# [2] = target: Receptor tyrosine-protein kinase erbB-2 (Homo sapiens) (UniProt P04626); experiment: as above; details: 18-24 h, at 10 µM, stronger effect = lower value
# [3] = SK-BR-3 cell growth inhibitors, pilot screen, 24 h, human (AID 572;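 active = viability at or below 10% of carrier control in both of two separate runs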;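 also: compound exposure lasted between 18 and 24 h rather than exactly 24 h; 100% = carrier-treated control wells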); details: SK-BR-3 viability, CellTiter-Glo luminescence, at 10 µM, stronger effect = lower value
# [4] = HUVEC growth inhibition – cell-based, human, primary screen (AID 575;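 active = viability at or below 30% in both replicate assays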;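 also: 100% = median of untreated cell wells with 0.1% DMSO on each plate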); details: HUVEC proliferation, CellTiter-Glo luminescence, 72 h; at 10 µM; stronger effect = lower value
# In short: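 Test system – primary HUVEC, no more than 12 passages · Dosing – one dose, 10 µM final, 0.1% DMSO · Times – 72 h treatment at 37 °C · Measured by – ATP-based CellTiter-Glo luminescent read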
# [5] = growth inhibitors of H69AR lung tumor, primary screen, human, duplicate replicates (AID 580); details: H69AR lung tumor cells viability, ATP luminescence, 72 h; at 10 µM; stronger effect = lower value;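 also: 100% = mean luminescence of untreated wells and 0% = no signal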
# [6] = reversal of MRP1-mediated doxorubicin resistance, pilot screen, H69AR cells, doxorubicin co-treatment (AID 601;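 active = viability loss from added drug above about 55%, and viability with drug at most 40%, in both replicates, limit read from the data, passing the limit was not always enough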); details: CellTiter-Glo, 72 h, at 10 µM; for differential viability (reversal): stronger effect = higher value
# [7] = 384-well plate pilot, post-Golgi transport modulator project, inhibition of yeast transport mutant growth (AID 636; in the data active = inhibition above about 31%); details: absorbance 615 nm, about 18 h, stronger effect = higher value
# [8] = growth suppression of yeast trafficking mutant, preliminary HTS, modulators of trafficking downstream of Golgi apparatus project, 1536-format plate, OD 615 nm (AID 637; in the data active = inhibition above about 30%); details: yeast transport mutant growth, absorbance 615 nm, 18 h; stronger effect = higher value
# [9] = H69AR cells + 2 uM doxorubicin, measured here: viability with 2 uM doxorubicin, stronger effect = lower value
# [10] = H69AR cells, compound alone cytotoxicity
# Receptor tyrosine-protein kinase erbB-2 (Homo sapiens), sequence (P04626 whole entry, looked up): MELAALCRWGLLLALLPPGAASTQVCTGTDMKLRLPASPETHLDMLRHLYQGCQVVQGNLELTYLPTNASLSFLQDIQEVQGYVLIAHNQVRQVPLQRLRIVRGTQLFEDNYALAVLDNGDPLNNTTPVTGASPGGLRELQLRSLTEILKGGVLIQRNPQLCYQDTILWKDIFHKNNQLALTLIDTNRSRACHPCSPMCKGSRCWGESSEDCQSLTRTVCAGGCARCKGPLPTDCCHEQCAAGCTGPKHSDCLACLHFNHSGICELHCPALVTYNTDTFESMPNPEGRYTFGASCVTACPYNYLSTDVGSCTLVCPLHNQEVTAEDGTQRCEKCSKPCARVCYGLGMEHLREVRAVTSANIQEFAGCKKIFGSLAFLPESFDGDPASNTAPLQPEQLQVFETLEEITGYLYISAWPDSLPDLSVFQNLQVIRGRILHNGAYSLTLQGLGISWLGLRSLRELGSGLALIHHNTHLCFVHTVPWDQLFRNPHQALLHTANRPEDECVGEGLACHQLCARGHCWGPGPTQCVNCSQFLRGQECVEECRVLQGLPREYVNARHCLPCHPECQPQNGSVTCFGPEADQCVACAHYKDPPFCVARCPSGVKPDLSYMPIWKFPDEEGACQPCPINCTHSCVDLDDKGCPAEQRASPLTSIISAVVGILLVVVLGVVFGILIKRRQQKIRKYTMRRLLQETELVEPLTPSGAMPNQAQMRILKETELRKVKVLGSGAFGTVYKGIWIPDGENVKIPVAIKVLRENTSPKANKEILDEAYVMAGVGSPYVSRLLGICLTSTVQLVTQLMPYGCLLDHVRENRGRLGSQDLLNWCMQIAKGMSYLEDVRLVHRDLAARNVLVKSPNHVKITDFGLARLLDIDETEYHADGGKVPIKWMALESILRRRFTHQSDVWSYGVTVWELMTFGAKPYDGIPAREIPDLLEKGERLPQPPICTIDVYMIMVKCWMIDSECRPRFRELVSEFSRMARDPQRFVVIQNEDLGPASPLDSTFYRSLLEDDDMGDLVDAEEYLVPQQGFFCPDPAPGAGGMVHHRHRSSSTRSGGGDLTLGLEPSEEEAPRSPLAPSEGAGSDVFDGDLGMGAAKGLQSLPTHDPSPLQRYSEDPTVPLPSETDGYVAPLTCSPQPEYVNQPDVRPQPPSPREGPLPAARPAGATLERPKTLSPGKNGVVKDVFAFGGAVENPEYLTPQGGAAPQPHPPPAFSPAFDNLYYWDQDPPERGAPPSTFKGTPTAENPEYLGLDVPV
Structure (SMILES),viability [1],Her2 level [2],viability [3],viability [4],viability [5],differential viability (reversal) ([6]; H69AR cells + 2 uM doxorubicin),"viability [6, 9]","viability [6, 10]",inhibition [7],inhibition [8]
O=C(Nc1ccccc1C(=O)NCC1CCCO1)c1ccco1 (stereo not given),110%,89% (inactive),110% (inactive),97.9% (inactive),98.7% (inactive),-1.63% (inactive),100%,98.7%,-1.71% (inactive),-5.71% (inactive)
O=S(=O)(Nc1ccc(Cc2ccncc2)cc1)N1CCCC1,88%,94% (inactive),88% (inactive),104% (inactive),92.4% (inactive),-6.24% (inactive),98.6%,92.4%,-3.92% (inactive),-1.97% (inactive)
O=C(CN1C(=O)c2cccc3cccc1c23)NCC1CCCO1 (stereo not given),104%,116% (inactive),104% (inactive),98.8% (inactive),96.5% (inactive),1.85% (inactive),94.7%,96.5%,1.05% (inactive),1.97% (inactive)
O=C(CSC1=NC(=O)C(Cc2ccccc2)C(=O)N1)NC1CCCCC1 (stereo not given),100%,118% (inactive),100% (inactive),87.8% (inactive),91.7% (inactive),8.56% (inactive),83.2%,91.7%,-0.53% (inactive),23.1% (inactive)
O=C1CSC(=Nc2ccc(O)cc2)N1c1ccc(O)cc1,93%,89.5% (inactive),93% (inactive),89.2% (inactive),91.4% (inactive),9.79% (inactive),81.6%,91.4%,-7.07% (inactive),-1.64% (inactive)
COC(=O)CC1C(=O)NCCN1C(=O)NC1CCCCC1 (stereo not given),94%,114% (inactive),94% (inactive),104% (inactive),98.8% (inactive),7.06% (inactive),91.7%,98.8%,-9.59% (inactive),-6.98% (inactive)
O=C(CCn1c(=S)[nH]c2cc3c(cc2c1=O)OCO3)N1CCN(C2CCCCC2)CC1,90.5%,82.5% (inactive),90.5% (inactive),93.8% (inactive),90% (inactive),-2.85% (inactive),92.8%,90%,-5.54% (inactive),-0.66% (inactive)
Cc1oc2c(CN3CCCC3)c(O)ccc2c(=O)c1-c1ccccc1,88.5%,82% (inactive),88.5% (inactive),80.1% (inactive),89% (inactive),2.93% (inactive),86%,89%,-4.34% (inactive),0.48% (inactive)
Cn1c(CN2CCOCC2)nc2cc(NC(=O)c3ccccc3Cl)ccc21,102%,103% (inactive),102% (inactive),92% (inactive),97.1% (inactive),-2.36% (inactive),99.5%,97.1%,-3.55% (inactive),-2.42% (inactive)
CC(C(=O)N1CCOCC1)N1c2cccc3cccc(c23)S1(=O)=O (stereo not given),101%,91.5% (inactive),101% (inactive),100% (inactive),93.5% (inactive),0.905% (inactive),92.6%,93.5%,-2.76% (inactive),5.57% (inactive)
COc1ccc(-c2noc(CSc3nc(N)c(-c4ccccc4)c(=O)[nH]3)n2)cc1OC,106%,94.5% (inactive),106% (inactive),94.6% (inactive),84.7% (inactive),-0.7% (inactive),85.4%,84.7%,-4.13% (inactive),-3.97% (inactive)
O=C(Nc1ccccc1C(=O)N1CCN(c2ccccc2)CC1)c1ccco1,96%,101% (inactive),96% (inactive),95.6% (inactive),100% (inactive),5.93% (inactive),94.2%,100%,-2.53% (inactive),4.43% (inactive)
O=C(NCCN1CCOCC1)C1CC(=O)N(c2ccc(F)c(Cl)c2)C1 (stereo not given),124%,111% (inactive),124% (inactive),100% (inactive),98.2% (inactive),3.27% (inactive),94.9%,98.2%,-1.18% (inactive),-4.03% (inactive)
Cc1ccc(C(=O)C2COC(=O)C2)cc1 (stereo not given),109%,80.5% (inactive),109% (inactive),95.7% (inactive),85.3% (inactive),3.12% (inactive),82.2%,85.3%,-1.97% (inactive),-4.84% (inactive)
CCOC(=O)CN1CC23C=CC(O2)C(C(=O)NC2CCCC2)C3C1=O (stereo not given),86.5%,84% (inactive),86.5% (inactive),106% (inactive),98.2% (inactive),10.6% (inactive),87.6%,98.2%,-0.64% (inactive),4.33% (inactive)
